# Measured values as given in ChEMBL document CHEMBL4837218, “Synthesis and in vitro antitumour activity of 4(R)-methyl-3-O-phosphonomethyl-α-l-threose nucleosides” (Eur J Med Chem, 2021).
# Calls of active or inactive are those of the source. The calls are words filed in the database; no cut-off is given here.
# Columns and labels:
# [1] = test system: MDA-MB-231; experiment: Induction of G2/M phase cell cycle arrest in human MDA-MB-231 cells assessed as upregulation of p-cdc25c protein expression at 9 uM measured after 48 hrs in presence of cdc25c inhibitor, NSC663284 by western blot analysis; assay type: functional, cell-based
# [2] = test system: MDA-MB-231; experiment: Inhibition of PI3K/AKT signalling pathway in human MDA-MB-231 cells assessed as downregulation of 85ap-PI3K expression at 3 to 9 uM measured after 48 hrs by Western blot analysis; assay type: cell-based; details: dose 3-9 µM
# Summary of the method: (§1)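 After 48 h exposure to compound at several concentrations, cells collected and proteins extracted. SDS-PAGE on 5–15% gels, transfer to nitrocellulose, blocking 2 h in 5% nonfat milk in PBS/0.1% Tween 20, primary antibodies overnight at 4 °C, biotin-conjugated secondary 1 h. Detection on X-ray film; band densitometry.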
# [3] = test system: MDA-MB-231; experiment: Induction of apoptosis in human MDA-MB-231 cells assessed as increase in cleaved caspase 9 protein expression at 9 uM measured after 48 hrs in presence of cdc25c inhibitor, NSC663284 by western blot analysis; assay type: functional, cell-based
# Summary of the method: (§2)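 Four arms per cell line: untreated, test compound, 0.3 µM NSC663284 alone, and combination. Proteins harvested after 48 h and resolved by SDS-PAGE on 5–15% gels, transferred to nitrocellulose. Blocked 2 h in milk/PBS-Tween, primary antibodies overnight at 4 °C, biotin-conjugated secondary. Read on X-ray film with densitometry.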
# [4] = test system: MDA-MB-231; experiment: Inhibition of PI3K/AKT signalling pathway in human MDA-MB-231 cells assessed as downregulation of AKT phosphorylation at Ser473 residue at 3 to 9 uM measured after 48 hrs by Western blot analysis; assay type: cell-based; details: dose 3-9 µM; summary of the method: as §1
# [5] = test system: MCF7; experiment: Cell cycle arrest in human MCF7 cells assessed as accumulation at S phase at 4 uM measured after 48 hrs by propidium iodide staining based flow cytometry (reference value: 25.34 %); assay type: functional
# [6] = test system: MCF7; experiment: Cell cycle arrest in human MCF7 cells assessed as accumulation at G2/M phase at 2 uM measured after 48 hrs by propidium iodide staining based flow cytometry (reference value: 0.01 %); assay type: functional
# [7] = test system: A549; experiment: Antiproliferative activity against human A549 cells assessed as cell growth inhibition measured after 72 hrs by MTT assay; assay type: functional, cell-based; details: A549, 72 h
# Summary of the method: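 Cells seeded at 3000 exponentially growing cells/well and incubated 12 h at 37 °C. Medium then replaced with fresh medium containing graded compound concentrations for 72 h; 5-FU positive control. MTT (5 mg/mL solution) added for 4 h, formazan dissolved in DMSO, absorbance read at 570 nm (reference 630 nm). Relative percentage inhibition of viable cells calculated; IC50 reported as mean ± standard deviation.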
# [8] = test system: MDA-MB-231; experiment: Induction of mitochondrial membrane potential loss in human MDA-MB-231 cells assessed as green fluorescence intensity at 3 uM measured after 48 hrs by JC1 staining-based flow cytometry analysis (reference value: 0.8 %); assay type: functional
# [9] = test system: MDA-MB-231; experiment: Induction of apoptosis in human MDA-MB-231 cells assessed as early apoptotic cells at 6 uM measured after 48 hrs by Annexin V-FITC/propidium iodide staining based flow cytometric analysis (reference value: 1%); assay type: functional
# [10] = test system: MCF7; experiment: Induction of G2/M phase cell cycle arrest in human MCF7 cells assessed as upregulation of p-cdc25c at ser216 residue protein expression at 4 uM measured after 48 hrs by western blot analysis; assay type: functional, cell-based
# Summary of the method: (§3)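 Cells exposed to graded concentrations for 48 h, then proteins extracted. Run on SDS-PAGE (5–15% gels) and transferred to nitrocellulose. Blocked 2 h in 5% nonfat milk in PBS/0.1% Tween 20, primary antibody overnight at 4 °C, biotin-conjugated secondary 1 h. Visualized on X-ray film with densitometric quantitation; three independent experiments.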
# [11] = test system: MCF7; experiment: Inhibition of PI3K/AKT signalling pathway in human MCF7 cells assessed as downregulation of AKT phosphorylation at Ser473 residue at 1 to 4 uM measured after 48 hrs by Western blot analysis; assay type: cell-based; details: dose 1-4 µM; summary of the method: as §1
# [12] = test system: MDA-MB-231; experiment: Induction of apoptosis in human MDA-MB-231 cells assessed as increase in cleaved caspase 7 protein expression at 9 uM measured after 48 hrs in presence of cdc25c inhibitor, NSC663284 by western blot analysis; assay type: functional, cell-based; summary of the method: as §2
# [13] = test system: MCF7; experiment: Induction of DNA damage in human MCF7 cells assessed as increase in Chk1 protein expression at 1 to 4 uM measured after 48 hrs by western blot analysis; assay type: functional, cell-based; details: dose 1-4 µM; summary of the method: as §3
# [14] = test system: MDA-MB-231; experiment: Induction of apoptosis in human MDA-MB-231 cells assessed as increase in cleaved PARP protein expression at 9 uM measured after 48 hrs in presence of cdc25c inhibitor, NSC663284 by western blot analysis; assay type: functional, cell-based; summary of the method: as §2
# [15] = test system: MCF7; experiment: Cell cycle arrest in human MCF7 cells assessed as accumulation at S phase at 2 uM measured after 48 hrs by propidium iodide staining based flow cytometry (reference value: 25.34 %); assay type: functional
# [16] = test system: MCF7; experiment: Induction of apoptosis in human MCF7 cells assessed as increase in cleaved caspase 7 protein expression at 1 to 4 uM measured after 48 hrs by western blot analysis; assay type: functional, cell-based; details: dose 1-4 µM
# Summary of the method: (§4)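 MCF-7 and MDA-MB-231 breast cancer cells treated 48 h with a concentration series, then lysed for protein. SDS-PAGE on 5–15% gels, transfer to nitrocellulose. Blocked 2 h in 5% nonfat milk/PBS-0.1% Tween 20, primary antibodies overnight at 4 °C, biotin-conjugated secondary 1 h. X-ray film detection with densitometric quantification.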
# [17] = test system: MCF7; experiment: Induction of mitochondrial membrane potential loss in human MCF7 cells assessed as green fluorescence intensity at 4 uM measured after 48 hrs by JC1 staining-based flow cytometry analysis (reference value: 8.1 %); assay type: functional
# [18] = test system: MDA-MB-231; experiment: Cell cycle arrest in human MDA-MB-231 cells assessed as accumulation at G1 phase at 6 uM measured after 48 hrs by propidium iodide staining based flow cytometry (reference value: 46.28 %); assay type: functional
# [19] = test system: MDA-MB-231; experiment: Cell cycle arrest in human MDA-MB-231 cells assessed as accumulation at G1 phase at 3 uM measured after 48 hrs by propidium iodide staining based flow cytometry (reference value: 46.28%); assay type: functional
# [20] = test system: MCF7; experiment: Induction of mitochondrial membrane potential loss in human MCF7 cells assessed as red fluorescence intensity at 2 uM measured after 48 hrs by JC1 staining-based flow cytometry analysis (reference value: 91.9%); assay type: functional
# [21] = test system: MCF7; experiment: Induction of apoptosis in human MCF7 cells assessed as increase in cleaved caspase 3 protein expression at 1 to 4 uM measured after 48 hrs by western blot analysis; assay type: functional, cell-based; details: dose 1-4 µM; summary of the method: as §4
# [22] = test system: MDA-MB-231; experiment: Induction of apoptosis in human MDA-MB-231 cells assessed as late apoptotic cells at 3 uM measured after 48 hrs by Annexin V-FITC/propidium iodide staining based flow cytometric analysis (reference value: 0.3%); assay type: functional
# [23] = test system: MDA-MB-231; experiment: Induction of DNA damage in human MDA-MB-231 cells assessed as increase in Chk2 protein expression at 3 to 9 uM measured after 48 hrs by western blot analysis; assay type: functional, cell-based; details: dose 3-9 µM; summary of the method: as §3
compound,measurement,setting,value
C[C@H]1O[C@@H](n2cnc3c(N)nc(F)nc32)[C@H](O)[C@H]1OCP(=O)([O-])[O-].[Na+].[Na+],Activity,[1],inactive
same,inhibition,[2],Active
same,Activity,[3],inactive
same,inhibition,[4],Active
same,Activity,[5],31.16%
same,Activity,[6],17.9%
same,IC50,[7],3.48 µM
same,Activity,[8],1.4%
same,Activity,[9],19.1%
same,Activity,[10],Active
same,inhibition,[11],Active
same,Activity,[12],inactive
same,Activity,[13],Active
same,Activity,[14],inactive
same,Activity,[15],38.69%
same,Activity,[16],Active
same,Activity,[17],58.1%
same,Activity,[18],37.3%
same,Activity,[19],44.13%
same,Activity,[20],67.2%
same,Activity,[21],Active
same,Activity,[22],13%
same,Activity,[23],Active
